Source: ChEMBL document CHEMBL3992561, “Synthesis of 1,3,5-trisubstituted pyrazolines as potential antimalarial and antimicrobial agents” (Bioorg Med Chem, 2017)
pIC50: −log10 of the molar value. In brackets after ≈: the same amount, converted by molar mass.

Assays:
[1] = Inhibition of beta-hematin formation assessed as reduction in acetate buffer-initiated hemozoin formation after 18 hrs by spectrophotometric method relative to control; parameters: concentration or dose not given beside the values; details: concentration not given here
How it was run: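 Colorimetric β-hematin assay after Ncokazi and Egan. Haemin chloride in DMSO, with compounds at 0.12–5 molar equivalents to haemin and DMSO as control. Reaction started with acetate buffer pH 5.0 and run 18 h at 37°C. Pellet then washed with DMSO to remove unreacted haematin. % inhibition computed from test versus control absorbance. Duplicate determinations.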

HepG2 = assay: Cytotoxicity against human HepG2 cells assessed as reduction in cell viability after 7 days by MTT assay; assay type: cell-based; details: HepG2, 168 h
How it was run: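 HepG2 cells maintained in RPMI 1640 with 10% FCS. Seeded at 5 x 10^2 cells per well and pre-incubated 1 h at 37°C, 5% CO2. Serial dilutions from DMSO stocks added, with medium and DMSO solvent controls. Cells incubated seven days, then MTT (5 mg/ml) added for 4 h. Formazan dissolved in ethanol, A570 read. IC50 by non-linear regression of % growth against log concentration.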

Pseudomonas aeruginosa = assay: Antibacterial activity against Pseudomonas aeruginosa MTCC 741 after 24 hrs by broth microdilution method; assay type: functional; details: MTCC 741, 24 h
How it was run: (§1)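 Broth microdilution per NCCLS in Mueller-Hinton broth, inoculum 5 x 10^5 CFU/ml. Compounds dissolved in DMSO, twofold serial dilutions made in sterile distilled water. Incubated at 35°C for 24 h. MIC (µg/ml) taken as the lowest concentration with no visible turbidity by unaided eye. Ciprofloxacin as positive control. Three replicates, mean ± SD.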

Staphylococcus aureus = assay: Antibacterial activity against Staphylococcus aureus MTCC 3160 after 24 hrs by broth microdilution method; assay type: functional; details: MTCC 3160, 24 h; how it was run: as §1
Aspergillus niger = assay: Antifungal activity against Aspergillus niger MTCC 8189 after 48 hrs by broth microdilution method; assay type: functional; details: MTCC 8189, 48 h
How it was run: (§2)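 Fungi grown in Sabouraud liquid medium, inoculum 0.5–2.5 x 10^3 CFU/ml. Broth microdilution per NCCLS using twofold serial dilutions in sterile water from DMSO solutions. Incubated at 35°C for 48 h. MIC (µg/ml) was the lowest concentration with no visible growth by eye. Fluconazole as positive control. Mean ± SD of three replicates.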

[2] = Selectivity index, ratio of IC50 for human HepG2 cells to IC50 for chloroquine-resistant Plasmodium falciparum RKL-9 schizont infected in RBC; assay type: toxicity; details: read-out: Ratio IC50
How it was run: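 HepG2 in RPMI 1640 with 10% FCS, 5 x 10^2 cells/well, serial dilutions (DMSO stocks) added after 1 h; 7 days at 37°C, 5% CO2; MTT 4 h, formazan in ethanol, absorbance 570 nm; IC50 by non-linear regression, one experiment in duplicate. Index = HepG2 IC50 / RKL-9 antiplasmodial IC50.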

Escherichia coli = assay: Antibacterial activity against Escherichia coli MTCC 51 after 24 hrs by broth microdilution method; assay type: functional; details: MTCC 51, 24 h; how it was run: as §1
Plasmodium falciparum [3] = assay: Antimalarial activity against chloroquine-resistant Plasmodium falciparum RKL-9 schizont infected in RBC measured after 24 to 30 hrs hrs by giemsa staining based light microscopic method; assay type: functional
How it was run: (§3)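 Asynchronous cultures synchronised to rings with 5% aqueous sorbitol, other stages removed by centrifugation; parasitemia about 1% in fresh washed RBCs. Compounds dissolved in DMSO, diluted in RPMI-1640, tested at several concentrations in triplicate; drug-free wells as control. Incubation 37°C in CO2 for 24-30 h until schizont maturation; methanol-fixed Giemsa smears counted under oil immersion; % inhibition, IC50 by probit; n=2.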

Candida albicans = assay: Antifungal activity against Candida albicans MTCC 227 after 48 hrs by broth microdilution method; assay type: functional; details: MTCC 227, 48 h; how it was run: as §2
Bacillus subtilis = assay: Antibacterial activity against Bacillus subtilis MTCC 121 after 24 hrs by broth microdilution method; assay type: functional; details: MTCC 121, 24 h; how it was run: as §1
Plasmodium falciparum [4] = assay: Antimalarial activity against chloroquine-sensitive Plasmodium falciparum MRC-2 schizont infected in RBC measured after 24 to 30 hrs hrs by giemsa staining based light microscopic method; assay type: functional; how it was run: as §3

SMILES	inhibition [1] [%]	pIC50 (HepG2)	MIC (Pseudomonas aeruginosa) [µg/mL]	MIC (Staphylococcus aureus) [µg/mL]	MIC (Aspergillus niger) [µg/mL]	selectivity ratio [2]	MIC (Escherichia coli) [µg/mL]	pIC50 (Plasmodium falciparum [3])	MIC (Candida albicans) [µg/mL]	MIC (Bacillus subtilis) [µg/mL]	pIC50 (Plasmodium falciparum [4])
CCN(CC)CCCC(C)Nc1ccnc2cc(Cl)ccc12 (configuration not stated)	87										
O=C(c1cccnc1)N1N=C(c2ccc(O)cc2)CC1c1ccc(OCc2ccccc2)cc1 (configuration not stated)	< 5	4.94	12.5 (≈ 27.8 µM)	50 (≈ 111 µM)	12.5 (≈ 27.8 µM)	4.48	25 (≈ 55.6 µM)	5.59	3.25 (≈ 7.23 µM)	50 (≈ 111 µM)	6.67
CC(C)Oc1ccc(C2CC(c3ccc(O)cc3)=NN2C(=O)c2cccnc2)cc1 (configuration not stated)	78	4.34	50 (≈ 125 µM)	50 (≈ 125 µM)	12.5 (≈ 31.1 µM)	139	6.5 (≈ 16.2 µM)	6.47	6.5 (≈ 16.2 µM)	75 (≈ 187 µM)	7.42
O=C(c1cccnc1)N1N=C(c2ccc(O)cc2)CC1c1ccc([N+](=O)[O-])cc1 (configuration not stated)	< 5	4.73	25 (≈ 64.4 µM)	6.5 (≈ 16.7 µM)	25 (≈ 64.4 µM)	7.63	6.5 (≈ 16.7 µM)	5.61	12.5 (≈ 32.2 µM)	12.5 (≈ 32.2 µM)	5.81
Cc1cc(C)c(C2CC(c3ccc(O)cc3)=NN2C(=O)c2cccnc2)c(C)c1 (configuration not stated)	67	4.26	6.5 (≈ 16.9 µM)	12.5 (≈ 32.4 µM)	25 (≈ 64.9 µM)	100	6.5 (≈ 16.9 µM)	6.26	50 (≈ 130 µM)	12.5 (≈ 32.4 µM)	7.03
O=C(c1cccnc1)N1N=C(c2ccc(O)cc2)CC1c1ccc(Br)cc1 (configuration not stated)	76	4.23	12.5 (≈ 29.6 µM)	6.5 (≈ 15.4 µM)	25 (≈ 59.2 µM)	60.5	25 (≈ 59.2 µM)	6.01	50 (≈ 118 µM)	12.5 (≈ 29.6 µM)	6.85
OC(Cn1cncn1)(Cn1cncn1)c1ccc(F)cc1F [FLUCONAZOLE]					25 (≈ 81.6 µM)				12.5 (≈ 40.8 µM)		
COc1ccc(C2CC(c3ccc(O)cc3)=NN2C(=O)c2cccnc2)cc1C (configuration not stated)	66	4.35	6.5 (≈ 16.8 µM)	25 (≈ 64.5 µM)	25 (≈ 64.5 µM)	57.5	12.5 (≈ 32.3 µM)	6.11	50 (≈ 129 µM)	25 (≈ 64.5 µM)	7.20
COc1ccc(OC)c(C2CC(c3ccc(O)cc3)=NN2C(=O)c2cccnc2)c1 (configuration not stated)	71	4.25	12.5 (≈ 31 µM)	25 (≈ 62 µM)	12.5 (≈ 31 µM)	172	25 (≈ 62 µM)	6.48	75 (≈ 186 µM)	25 (≈ 62 µM)	7.40
CC(C)c1ccc(C2CC(c3ccc(O)cc3)=NN2C(=O)c2cccnc2)cc1 (configuration not stated)	48	4.41	12.5 (≈ 32.4 µM)	12.5 (≈ 32.4 µM)	25 (≈ 64.9 µM)	83.3	3.25 (≈ 8.43 µM)	6.33	12.5 (≈ 32.4 µM)	50 (≈ 130 µM)	7.47
O=C(c1cccnc1)N1N=C(c2ccc(O)cc2)CC1c1ccc(F)cc1 (configuration not stated)	< 5	4.28	12.5 (≈ 34.6 µM)	12.5 (≈ 34.6 µM)	25 (≈ 69.2 µM)	18.1	6.5 (≈ 18 µM)	5.54	12.5 (≈ 34.6 µM)	3.25 (≈ 8.99 µM)	5.60
COc1ccc(C2CC(c3ccc(O)cc3)=NN2C(=O)c2cccnc2)cc1OC (configuration not stated)	89	4.27	25 (≈ 62 µM)	50 (≈ 124 µM)	6.5 (≈ 16.1 µM)	213	50 (≈ 124 µM)	6.60	75 (≈ 186 µM)	50 (≈ 124 µM)	7.52
COc1ccc(C2CC(c3ccc(O)cc3)=NN2C(=O)c2cccnc2)cc1 (configuration not stated)	54	4.37	25 (≈ 67 µM)	50 (≈ 134 µM)	12.5 (≈ 33.5 µM)	76.3	25 (≈ 67 µM)	6.25	50 (≈ 134 µM)	75 (≈ 201 µM)	7.23
O=C(O)c1cn(C2CC2)c2cc(N3CCNCC3)c(F)cc2c1=O [CIPROFLOXACIN]		4.57					12.5 (≈ 37.7 µM)	6.40		25 (≈ 75.4 µM)	
CCc1ccccc1C1CC(c2ccc(O)cc2)=NN1C(=O)c1cccnc1 (configuration not stated)	53	4.45	25 (≈ 67.3 µM)	50 (≈ 135 µM)	50 (≈ 135 µM)	75.1	12.5 (≈ 33.7 µM)	6.33	100 (≈ 269 µM)	50 (≈ 135 µM)	7.09
CC(C)c1ccccc1C1CC(c2ccc(O)cc2)=NN1C(=O)c1cccnc1 (configuration not stated)	57	4.30	12.5 (≈ 32.4 µM)	25 (≈ 64.9 µM)	25 (≈ 64.9 µM)	30.1	3.25 (≈ 8.43 µM)	5.78	50 (≈ 130 µM)	12.5 (≈ 32.4 µM)	6.96
CCCc1ccc(C2CC(c3ccc(O)cc3)=NN2C(=O)c2cccnc2)cc1 (configuration not stated)	81	4.38	12.5 (≈ 32.4 µM)	12.5 (≈ 32.4 µM)	25 (≈ 64.9 µM)	216	12.5 (≈ 32.4 µM)	6.72	25 (≈ 64.9 µM)	50 (≈ 130 µM)	7.66
O=C(c1cccnc1)N1N=C(c2ccc(O)cc2)CC1c1ccccc1Cl (configuration not stated)	31	4.32	3.25 (≈ 8.6 µM)	75 (≈ 199 µM)	3.25 (≈ 8.6 µM)	20.5	50 (≈ 132 µM)	5.63	6.5 (≈ 17.2 µM)	12.5 (≈ 33.1 µM)	6.62
